Measured values reported in ChEMBL document CHEMBL1140662, “Benzo[b]thiophene-based histone deacetylase inhibitors” (Bioorg Med Chem Lett, 2007).

Columns and labels:
Histone deacetylase 1 [1] = target: T1, Histone deacetylase 1 (Homo sapiens, UniProt Q13547); test: Inhibition of HDAC1 at 10 uM
Histone deacetylase 1 [2] = target: T1, Histone deacetylase 1; test: Inhibition of HDAC1
In short: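 Epitope-tagged human HDAC1 complex, immuno-purified from stably expressing mammalian cells, tested against a commercial HDAC substrate. IC50 values are means of three experiments.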

[3] = Antiproliferative activity against mouse SC9 cells; format: functional, cell-based
In short: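 Murine erythroleukemia SC-9 cells were exposed to vehicle or increasing compound concentrations for 48 h, and proliferation was read by MTS assay. IC50 values are means of three experiments.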

T1 sequence (Q13547 whole entry): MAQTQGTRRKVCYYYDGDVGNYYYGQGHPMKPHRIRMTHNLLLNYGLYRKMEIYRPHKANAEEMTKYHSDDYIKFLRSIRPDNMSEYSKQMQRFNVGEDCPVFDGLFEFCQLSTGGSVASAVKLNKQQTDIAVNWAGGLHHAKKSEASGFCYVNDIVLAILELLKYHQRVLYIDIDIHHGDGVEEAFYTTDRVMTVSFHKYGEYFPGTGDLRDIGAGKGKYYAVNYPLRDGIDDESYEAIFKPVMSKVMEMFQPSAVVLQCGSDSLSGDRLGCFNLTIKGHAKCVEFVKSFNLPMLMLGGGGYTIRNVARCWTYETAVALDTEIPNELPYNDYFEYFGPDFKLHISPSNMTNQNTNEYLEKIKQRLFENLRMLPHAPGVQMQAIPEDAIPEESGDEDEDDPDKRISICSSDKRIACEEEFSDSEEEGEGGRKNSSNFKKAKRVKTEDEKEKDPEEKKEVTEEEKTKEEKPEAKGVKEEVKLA

O=C(NO)c1csc2ccccc12
inhibition (Histone deacetylase 1 [1]): 38%

O=C(NC(c1ccccc1)c1ccccc1)c1ccc2cc(C(=O)NO)sc2c1
IC50 (Histone deacetylase 1 [2]): 285 nM
IC50 [3]: 2960 nM

O=C(NO)c1ccsc1
IC50 (Histone deacetylase 1 [2]): 9700 nM

O=C(NO)c1cc2cc(CNCc3ccccc3)ccc2s1
IC50 [3]: 475 nM

O=C(CCc1ccccc1)Nc1ccc2cc(C(=O)NO)sc2c1
IC50 (Histone deacetylase 1 [2]): 55 nM
IC50 [3]: 5580 nM

O=C(NO)c1cccs1
IC50 (Histone deacetylase 1 [2]): 6600 nM

O=C(NCc1ccc2cc(C(=O)NO)sc2c1)c1ccccc1
IC50 (Histone deacetylase 1 [2]): 10 nM
IC50 [3]: 190 nM

O=C(NO)c1cc2ccc(CNCc3ccccc3)cc2s1
IC50 (Histone deacetylase 1 [2]): 50 nM
IC50 [3]: 160 nM

COC(=O)c1ccc2cc(C(=O)NO)sc2c1
IC50 [3]: 13900 nM

O=C(NO)c1cc2ccc(CNc3ccccc3)cc2s1
IC50 (Histone deacetylase 1 [2]): 45 nM
IC50 [3]: 1780 nM

CC[C@@H](C(=O)Nc1ccc2cc(C(=O)NO)sc2c1)c1ccccc1
IC50 (Histone deacetylase 1 [2]): 60 nM
IC50 [3]: 530 nM

O=C(NCc1ccccc1)c1ccc2cc(C(=O)NO)sc2c1
IC50 (Histone deacetylase 1 [2]): 55 nM
IC50 [3]: 1100 nM

O=C(NO)c1cc2cc(CNc3ccccc3)ccc2s1
IC50 (Histone deacetylase 1 [2]): 175 nM
IC50 [3]: 4870 nM

COc1ccc(CC(=O)Nc2ccc3cc(C(=O)NO)sc3c2)cc1
IC50 (Histone deacetylase 1 [2]): 20 nM
IC50 [3]: 205 nM

O=C(NO)c1cc2cc(CNCCc3ccccc3)ccc2s1
IC50 (Histone deacetylase 1 [2]): 200 nM
IC50 [3]: 945 nM

O=C(Cc1ccc(F)cc1)Nc1ccc2cc(C(=O)NO)sc2c1
IC50 (Histone deacetylase 1 [2]): 20 nM
IC50 [3]: 230 nM

O=C(NCc1ccccc1)c1ccc2sc(C(=O)NO)cc2c1
IC50 (Histone deacetylase 1 [2]): 75 nM
IC50 [3]: 1700 nM

O=C(Cc1ccccc1)Nc1ccc2cc(C(=O)NO)sc2c1
IC50 (Histone deacetylase 1 [2]): 10 nM
IC50 [3]: 220 nM

CC[C@H](C(=O)Nc1ccc2cc(C(=O)NO)sc2c1)c1ccccc1
IC50 (Histone deacetylase 1 [2]): 20 nM
IC50 [3]: 140 nM

O=C(NO)c1cc2ccc(CNCCc3ccccc3)cc2s1
IC50 (Histone deacetylase 1 [2]): 128 nM
IC50 [3]: 455 nM

O=C(NCCc1ccccc1)c1ccc2sc(C(=O)NO)cc2c1
IC50 (Histone deacetylase 1 [2]): 155 nM
IC50 [3]: 5330 nM

O=C(Nc1ccccc1)c1ccc2sc(C(=O)NO)cc2c1
IC50 (Histone deacetylase 1 [2]): 600 nM
IC50 [3]: 6140 nM

O=C(Cc1ccccc1)Nc1ccc2sc(C(=O)NO)cc2c1
IC50 (Histone deacetylase 1 [2]): 30 nM
IC50 [3]: 1160 nM

O=C(Nc1ccc2cc(C(=O)NO)sc2c1)c1ccccc1
IC50 [3]: 2900 nM

O=C(Cc1ccccc1)NCc1ccc2cc(C(=O)NO)sc2c1
IC50 (Histone deacetylase 1 [2]): 70 nM
IC50 [3]: 1220 nM

CCC(C(=O)Nc1ccc2cc(C(=O)NO)sc2c1)c1ccccc1 (stereo unspecified)
IC50 (Histone deacetylase 1 [2]): 40 nM
IC50 [3]: 225 nM
